Screens deposited in PubChem by Sanford-Burnham Center for Chemical Genomics.
Shown are actives, neighbours in structure and some others; about 1.7% of the full set was active somewhere.
SKN-1 inh: suppressors of acrylamide-induced Pgst-4::GFP reporter in worms, primary screen, SKN-1 inhibitor project, whole organism, uHTS, GFP/RFP fluorescence ratio, strain VP596. hit rate 0.49% among 360,000. C. elegans VP596 Pgst-4::GFP/RFP ratio, 24 h. inhibition, % at 21.8 µM;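 active = interference check ratio from 0.5 to 1.5 plus GFP to RFP signal ratio inhibition reaching or exceeding a fixed threshold, cut at about 30% in these data, passing the limit was not always enough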
PABP1 MLLE inh: inhibitors of PABP1 MLLE–PAM2 peptide binding, primary screen, biochemical, fluorescence polarization, FITC-PAM2, GST-MLLE; hit rate 0.36% among 360,000; inhibition, % at 20 µM; Polyadenylate-binding protein 1 (Homo sapiens), P11940; in the data active = inhibition above about 35%, passing the limit was not always enough;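 also: plate controls were DMSO wells with GST-MLLE for no effect and wells lacking GST-MLLE protein for full effect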
Target sequence (P11940 whole entry, looked up): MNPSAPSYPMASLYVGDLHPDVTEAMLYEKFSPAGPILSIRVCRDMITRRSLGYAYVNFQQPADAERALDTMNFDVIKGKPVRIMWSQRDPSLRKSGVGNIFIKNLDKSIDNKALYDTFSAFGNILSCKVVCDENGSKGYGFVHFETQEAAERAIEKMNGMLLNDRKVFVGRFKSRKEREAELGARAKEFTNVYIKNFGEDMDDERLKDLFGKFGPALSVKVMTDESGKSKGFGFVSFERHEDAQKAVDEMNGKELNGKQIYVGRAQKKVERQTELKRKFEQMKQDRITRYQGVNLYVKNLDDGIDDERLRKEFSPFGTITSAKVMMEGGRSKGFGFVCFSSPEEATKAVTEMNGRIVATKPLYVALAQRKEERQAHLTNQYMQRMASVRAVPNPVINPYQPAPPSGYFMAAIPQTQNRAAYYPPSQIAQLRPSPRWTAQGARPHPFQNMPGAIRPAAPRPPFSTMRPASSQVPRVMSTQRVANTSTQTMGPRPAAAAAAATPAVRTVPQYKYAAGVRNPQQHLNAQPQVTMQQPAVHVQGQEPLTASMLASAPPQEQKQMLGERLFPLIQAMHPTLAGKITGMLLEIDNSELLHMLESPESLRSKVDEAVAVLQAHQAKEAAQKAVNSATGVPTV
MT1-MMP act inh: blockers of MT1-MMP proenzyme processing, primary screen, HT1080 RFP-PRO-GFP cells, GFP/RFP fluorescence | Matrix metalloproteinase-14 (Homo sapiens), P50281 | hit rate 0.061% among 360,000 | GFP/RFP ratio fluorescence, overnight; percent of plate control window, DMSO zero | AID 651647, 2012 | GFP/RFP ratio change, % at 20 µM;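 active = GFP/RFP ratio change of at least 30% with cell ATP level not reduced by more than half and red fluorescence within 50% of control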
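Material: RFP-PRO-GFP reporter HT1080 cells. Dosing: single-point 20 µM compound, 1% DMSO. Controls: DMSO and RFP-L50D-GFP cell wells. Timing: cells overnight before dosing, compound overnight, 37 °C, 5% CO2. Measure: GFP/RFP fluorescence ratio.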
PABP FP inh: PABP poly(A) RNA binding inhibitors, primary screen, biochemical, fluorescence polarization, uHTS; inhibition, % at 35 µM; hit rate 1% among 290,000; Polyadenylate-binding protein 1 (Homo sapiens), P11940;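 also: calls also rest on retests at 20 µM and on dose response follow-up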
eIF4H FP inh: human eIF4H binding inhibitors, primary screen, translation initiation inhibitor project, biochemical, uHTS, fluorescence polarization. Eukaryotic translation initiation factor 4H (Homo sapiens), Q15056. eIF4H fluorescence polarization binding assay. inhibition, % at 35 µM. hit rate 0.94% among 290,000. AID 2012, 2009;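 also: calls also rest on retests at 20 µM and on dose response follow-up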
* hit, by the source's call; ? = inconclusive; . = no result shown; + = active, no number. Unless noted, no rule for the calls is given here.

SMILES | SKN-1 inh | PABP1 MLLE inh | MT1-MMP act inh | PABP FP inh | eIF4H FP inh
Cc1cccc(N2CCN(C(=O)[C@H](C)N3C(=O)C4CC=CCC4C3=O)CC2)c1C (stereo not given in full) | 8.7 | 14.0 | -1.1 | . | .
Cc1ccc(NC(=S)NC(=O)C2CCCC2)cc1C | 0.2 | 25.1 | -2.1 | 2.8 | -4.0
CCCNC(=O)C1(C)CCCN(C(=O)c2c(F)ccc(C)c2F)C1 (stereo not given) | -9.8 | 10.6 | 5.1 | . | .
O=C(COC(=O)c1ccc(NS(=O)(=O)c2cccs2)cc1)NCc1ccco1 | -11.2 | -6.3 | -9.2 | 63.5* | 99.7*
COc1ccc(CC(=O)OCC(=O)NCc2ccco2)cc1OC | 7.0 | 0.8 | -5.0 | . | .
Nc1c(NCc2ccccc2F)c(=O)[nH]c(=O)n1Cc1ccccc1 | 10.9 | 0.9 | -11.2 | 50.8* | 50.6*
O=C(CSCc1cccc(Br)c1)N=Nc1c(O)[nH]c2ccccc12 | 15.1 | 0.5 | 4.2 | 13.3 | -2.5
Cc1ccc(N(C(C)C(=O)Nc2ccc(S(=O)(=O)N3CCOCC3)cc2)S(C)(=O)=O)cc1 (stereo not given) | -19.8 | 9.1 | -1.9 | 11.4* | ?
Cc1cc(C)c(NC(=O)COC(=O)C2CCN(c3ccc(C(F)(F)F)cn3)CC2)c(Cl)c1 | 35.9* | -33.7 | 2.9 | . | .
Cc1ccc(S(=O)(=O)N2C[C@@H]3CCCC[C@@H]3[C@@H](C)[C@H]2c2cn(Cc3ccccc3)c3ncccc23)cc1 | -10.7 | -17.6 | -0.8 | . | .
COc1ccccc1CN(Cc1cc2cc(C)ccc2[nH]c1=O)Cc1nnnn1Cc1ccco1 | 23.6 | -19.0 | -17.6 | 26.1 | 26.9
COc1ccc(C=Nc2ccc3[nH]ncc3c2)c(O)c1 | 1.4 | -0.4 | 4.2 | 37.0* | 77.4*
CN1C(=O)/C(=C/C=C2\SCCN2C)N(C)C1=S | 47.4* | -160.4 | 25.7 | -0.9 | ?
COc1ccccc1C(=O)Nc1ccc2ccccc2c1 | 48.0* | -9.9 | -4.6 | . | .
C#CCOc1coc(COC(=O)c2ccccc2)cc1=O | 19.5 | 3.4 | -1.7 | -8.9 | -6.4
C=CCc1cccc(C=Nc2cc(Br)ccc2O)c1O | -2.4 | 1.8 | 9.7 | -3.5 | 78.0*
Cc1c2ccccc2nc2ccccc12 | 3.0 | 4.5 | -0.3 | . | .
CCCCCn1c(=O)c(C(=O)c2ccccc2)nc2ccccc21 | 12.7 | -6.2 | 0.2 | 65.1* | -13.8
CCc1cc2c(=O)nc3n(c2s1)Cc1ccccc1/C3=C(/O)c1cccc([N+](=O)[O-])c1 | -7.4 | 13.9 | -8.1 | 68.8* | 51.8*
N#Cc1ccc(CN2C=NS(=O)(=O)c3ccccc32)cc1 | -9.2 | 11.4 | 0.8 | 2.0 | -7.4
C=C(C)C(=O)Nc1cccc(C2=NOC3(C2)C[C@H](C(N)=O)N(C(=O)c2ccccc2C(=O)c2ccccc2)C3)c1 (stereo not given in full) | -7.7 | 0.6 | -2.3 | 58.5* | 98.2*
O=c1c2ccccc2c(-c2ccccc2)nn1-c1cc(Cl)ccc1[N+](=O)[O-] | 17.2 | 3.9 | -3.7 | -5.8 | 8.9
C/C(=N\NC(=S)NCCc1ccccc1)c1ccc(Cl)cc1Cl | -4.5 | 22.4 | 1.1 | 0.1 | -8.8
C/C=C(\C)C(=O)Nc1cccc(C2=NOC3(C2)C[C@@H](C(N)=O)N(C(=O)c2ccccc2C(=O)c2ccccc2)C3)c1 (stereo not given in full) | 9.8 | -22.9 | -3.3 | 14.1 | 11.4
Cn1c(=O)n(C)c2cc([N+](=O)[O-])c(N3CCN(C(=O)c4cccc(Cl)c4)CC3)cc21 | 2.4 | 12.1 | 6.2 | 50.3* | +
SMILES | SKN-1 inh | PABP1 MLLE inh | MT1-MMP act inh | PABP FP inh | eIF4H FP inh
CCC(=O)N1CCN(c2ccc(NC(=S)NC(=O)c3cccc([N+](=O)[O-])c3)cc2)CC1 | -24.5 | 42.7* | 2.8 | -14.5 | -4.1
Cc1cccc(NC(=O)NCc2ccc3c(c2)cc(C)n3C)c1 | 48.8* | 60.3 | 46.2 | 26.9 | 55.1
NS(=O)(=O)c1ccc(N/N=C/c2ccc(O)cc2O)c([N+](=O)[O-])c1 | -9.2 | 14.0 | 14.9 | 2.8 | 11.8
CC(=O)c1cc(-c2ccccc2)[nH]c1N1CCOCC1 | 23.4 | 44.1* | -18.5 | 1.9 | 11.5
CC1CCC(C(C)C)C(OC(=O)C[n+]2cccc(C(N)=O)c2)C1 (stereo not given) | 37.9* | 1.6 | -14.8 | 13.2 | -10.3
COCCN1CN(S(=O)(=O)c2ccc(Cl)cc2)c2nc3ccccc3nc21 | -0.8 | 9.0 | -1.0 | 3.1 | -1.0
Nc1ccc2nc(-c3ccccc3)c(-c3ccccc3)nc2c1 | 1.0 | 101.7 | -35.1 | 28.4 | 69.6*
O=C(Nc1ccc(Cl)cn1)c1ccc(Oc2ccccc2)cc1 | -5.5 | 4.1 | 3.3 | 7.0 | -20.4
Oc1c(Cl)cc(Cl)cc1Sc1cc(Cl)cc(Cl)c1O | . | . | . | + | 74.1*
N/C(=N\OC(=O)c1ccc(Br)cc1)c1ccccc1 | 24.4 | 8.7 | -1.3 | -6.0 | -10.3
Cc1cc(=O)oc2c(CN3CCC(C)CC3)c(O)c(Cl)cc12 | 20.5 | 51.2* | -8.8 | ? | ?
CCCCSc1nc2c(cc1C#N)CCC2 | 17.6 | 15.8 | -5.2 | -11.3 | -0.6
Nc1nc2ccc([N+](=O)[O-])cc2[nH]1 | 10.6 | -2.6 | -2.6 | 7.9 | -1.7
Cc1cc2cc(CNC(=O)CCC(=O)O)ccc2n1C | 38.5* | 16.7 | 7.5 | 2.1 | 2.8
Cc1cc(C)c2cc(C#N)c(N3CCCN(C(=S)NCCCN(C)C)CC3)nc2c1 | 9.4 | -115.8 | -0.5 | 16.4 | -7.3
CC1CCCCC12NC(=O)N(CC(=O)Nc1sc3c(c1C(N)=O)CCC3)C2=O (stereo not given) | 3.0 | -6.8 | -6.5 | 73.5* | 77.8*
CCCCCC(=O)NNC(=S)NC(=O)c1ccc([N+](=O)[O-])cc1 | -12.8 | 39.4* | 1.6 | 4.3 | 62.0
Cc1cccc(CS(=O)(=O)c2ncc(CO)n2C)c1 | 19.0 | 9.3 | -2.8 | 16.2 | -2.4
CSc1nnc(-c2ccccc2Cl)o1 | 8.2 | -12.3 | -0.9 | 3.3 | 1.8
O=C(Nc1ccc(N2CCOCC2)cc1)c1ccc(Cl)c(S(=O)(=O)N2CCCC2)c1 | 17.6 | -13.5 | 0.1 | . | .
Cc1ccc(Cl)cc1N(C)C(=O)Cn1ncc2c([nH]c3ccccc32)c1=O | 3.9 | -0.1 | 0.9 | 14.5 | 0.5
O=C1/C(=C/N(C(=O)c2ccco2)c2ccc(Br)cc2)Sc2ccccc21 | 37.9* | -47.2 | 4.1 | -1.5 | -8.3
Clc1ccc(-c2nnc3sc(-c4ccc(Br)o4)nn23)cc1 | -43.6 | 102.0 | -180.8 | -2.7 | -1.4
O=C(CCN1C(=O)c2ccc([N+](=O)[O-])cc2C1=O)Nc1ccccc1C(=O)O | -3.0 | 7.5 | 7.8 | 9.2 | -12.8
O=C(O)O | . | . | . | 118.4 | 0.6*
